Screens deposited in PubChem BioAssay by Broad Institute.
Many of the other results were omitted from the sample, so hits are more common in it than they were.
INS-1E rescue: preserves ATP levels in cytokine-treated INS-1E cells; INS-1E cytokine-induced death, ATP luminescence, 48 h; normalised: neutral wells 0, positive control 100; protection from cytokine-induced ATP loss, % at 10 µM; 20,000 tested, 0.1% active; AID 488910;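 active means mean replicate protection from cytokine-induced ATP loss at least 50% and at least 75% of replicates each reaching 50%; inconclusive means meets only one of the two criteria, mean or replicate share; inactive means fails both the mean and replicate share criteria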
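Assay system: INS-1E rat insulinoma cells. Amount: 8000 cells per well. Medium: phenol-red-free RPMI with 5% fetal bovine serum. Reagent: IL-1β, TNF-α and IFN-γ cytokine mix. Doses: one compound concentration, pin transfer. Schedule: 48 h co-treatment, 10 min post-lysis read. Detection: CellTiter-Glo luminescence measuring cellular ATP.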
A1 apoptosis 2: compounds inhibiting A1, read as caspase activation; MEF A1-2A-BIM cells, caspase-Glo luminescence, 3 h; percent of clofoctol response, DMSO zero; 24,000 tested, under 10 active; caspase activation, % (test concentration not listed); AID 2465; in the data active means caspase activation above about 5.9%; inconclusive means no clear call, values can overlap the other calls; inactive means below about 2.2%
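Material: mouse embryonic fibroblasts co-expressing A1 and BIM (A1-2A-BIM), primed for A1 dependence / Quantity: 2500 cells/well / Buffer or medium: RPMI-1640 growth medium with 10% FBS / Doses: 50 nL compound per well, pinned / Schedule: 3 h compound exposure at 37 °C / Signal: Caspase-Glo luminescence (DEVD substrate) / Measure: Caspase-3/7 activation, seen as rise in luminescence signal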
T cruzi intra: inhibitors of intracellular Trypanosoma cruzi. intracellular Trypanosoma cruzi in host cells, plate reader. 22,000 tested, 4.9% active. AID 651903. activity score (inhibition), % at 5.01 µM; in the data active means activity score above about 55%; inconclusive means no clear call, values can overlap the other calls;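 further: parasites and compound incubated about four days before reading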
Numbers stand for hits; – = inactive; ? = inconclusive; · = not tested or not shown.

SMILES	INS-1E rescue	A1 apoptosis 2	T cruzi intra
O=C(CCCCCC(=O)Nc1ccccc1O)N/N=C/c1ccc(O)cc1O	–	–	–
COc1cc(Cl)c(/C=N/NC(=O)c2ccccn2)c(Cl)c1OC	–	–	–
O=C(N/N=C/c1cccc(B(O)O)c1)c1ccccn1	–	–	–
COc1cc(Br)c(/C=N/NC(=O)CCCCCCC(=O)Nc2ccccc2O)cc1OC	–	·	–
COc1ccc(CN(C)C[C@@H]2Oc3c(NC(=O)Nc4ccc(C(F)(F)F)cc4)cccc3C(=O)N([C@H](C)CO)C[C@@H]2C)cc1	–	–	81
C[C@H](CO)N1C[C@H](C)[C@H](CN(C)S(=O)(=O)c2ccc(C#N)cc2)Oc2ncc(C#Cc3ccccc3)cc2C1=O	·	–	–
COC(=O)CCCCCCC(=O)N/N=C/c1cc(OC)ccc1Br	–	·	–
COc1ccc(S(=O)(=O)Nc2ccc3c(c2)CC(=O)N([C@H](C)CO)C[C@@H](C)[C@@H](CN(C)Cc2ccc(-c4ccccc4)cc2)O3)cc1	–	–	72
C[C@H]1CN([C@@H](C)CO)C(=O)c2cc(NC(=O)Nc3ccc(F)cc3)ccc2O[C@H]1CN(C)Cc1ccc(-c2ccccc2)cc1	–	·	64.9
O=C(CCCCCC(=O)N/N=C/c1ccccn1)NO	·	–	·
O=C(CCCCCCC(=O)Nc1ccccc1O)N/N=C/c1cccc(Oc2ccccc2)c1	–	·	–
COC(=O)CCCCCCC(=O)N/N=C/c1ccc(OC)c(Br)c1	–	–	–
O=C(NO)c1cccc(C(=O)N/N=C/c2ccc(OCCO)cc2)c1	–	·	–
C[C@@H]1CN([C@@H](C)CO)C(=O)c2cccc(NC(=O)c3cnccn3)c2O[C@@H]1CN(C)Cc1ccc(C(=O)Nc2ccccc2N)cc1	–	·	72
COc1ccc(NC(=O)Nc2cccc3c2O[C@@H](CN(C)Cc2ccc(Oc4ccccc4)cc2)[C@@H](C)CN([C@H](C)CO)C3=O)cc1	–	–	63
COc1cc(/C=N/NC(=O)CCCCC(=O)NO)c([N+](=O)[O-])cc1OC	–	–	–
C[C@H](CO)N1C[C@H](C)[C@H](CN(C)Cc2ccccc2)Oc2c(NC(=O)c3nc4ccccc4s3)cccc2C1=O	–	–	–
O=C(N/N=C/c1ccc(CO)o1)c1ccccn1	–	·	–
C[C@@H](O)[C@@H](O)[C@@H](O)C/C=N/NC(=O)CCCCCC(=O)Nc1ccccc1O	–	–	–
O=C(N/N=C/c1ccc2ccccc2c1O)c1ccccn1	–	–	61
O=C(N=NC=C1C=CN(O)C=C1)c1ccccc1O	–	–	–
C[C@@H]1CN([C@@H](C)CO)C(=O)c2cccc(NS(=O)(=O)c3ccc(F)cc3)c2O[C@@H]1CN(C)Cc1ccc(-c2ccccc2)cc1	–	–	66
C[C@@H]1CN([C@@H](C)CO)C(=O)c2cccc(NC(=O)Nc3ccc(C(F)(F)F)cc3)c2O[C@@H]1CN(C)Cc1ccc(Oc2ccccc2)cc1	–	·	87.4
O=C(NO)c1ccc(C(=O)N/N=C/c2ccc(F)c(Oc3ccccc3)c2)cc1	–	–	–
C[C@@H]1CN([C@H](C)CO)C(=O)c2cccc(NC(=O)Nc3ccc(F)cc3)c2O[C@@H]1CN(C)Cc1ccc(-c2ccccc2)cc1	–	·	68
SMILES	INS-1E rescue	A1 apoptosis 2	T cruzi intra
O=C(N/N=C/c1cc(Cl)cc(Cl)c1O)c1ccccn1	–	–	71
O=C1O[C@H](c2ccccc2)[C@H](c2ccccc2)N2[C@H]1[C@@H](C(=O)N1CCCCCCC1)[C@]1(C(=O)Nc3ccc(C#CCCO)cc31)[C@H]2c1ccccc1OCCO	·	–	·
C[C@H](CO)N1C[C@H](C)[C@@H](CN(C)Cc2ccc(-c3ccccc3)cc2)Oc2c(NC(=O)c3ccncc3)cccc2C1=O	–	·	57
O=C(N/N=C/c1ccncc1Br)c1ccccc1O	–	–	–
C[C@@H]1CN([C@H](C)CO)C(=O)c2cccc(NC(=O)c3ccncc3)c2O[C@H]1CN(C)CC1CCCCC1	–	–	84.4
O=C(CCCCCC(=O)N/N=C/c1ccc(O)c2ccccc12)NO	57	–	–
C[C@H](CO)N1C[C@H](C)[C@@H](CN(C)Cc2ccccc2)Oc2c(NS(C)(=O)=O)cccc2C1=O	–	–	59
O=C(CCCCC(=O)N/N=C/c1ccc2ccccc2c1)NO	73	–	–
O=C(N/N=C/C(Br)=C/c1ccccc1)c1ccccn1	–	·	–
COc1ccc(S(=O)(=O)Nc2ccc3c(c2)C(=O)N([C@H](C)CO)C[C@H](C)[C@H](CN(C)Cc2ccc(C(F)(F)F)cc2)OCCCC[C@@H](C)O3)cc1	–	·	65
O=C(N/N=C/c1ccc(O)c(F)c1)c1ccccn1	–	–	–
Cc1nnc(Sc2ccc(/C=N/NC(=O)CCCCCCC(=O)Nc3ccccc3O)o2)n1C	–	·	–
C[C@H](CO)N1C[C@H](C)[C@@H](CN(C)Cc2ccc(-c3ccccc3)cc2)Oc2ccc(NC(=O)Nc3ccc(F)cc3)cc2C1=O	–	–	–
COc1ccc(S(=O)(=O)Nc2ccc3c(c2)CC(=O)N([C@H](C)CO)C[C@@H](C)[C@H](CN(C)Cc2ccc4c(c2)OCO4)O3)cc1	–	·	66
CN(CCO)c1ccc(/C=N/NC(=O)c2ccccn2)cc1	–	–	–
C[C@@H]1CN([C@H](C)CO)C(=O)c2cccc(NC(=O)c3ccncc3)c2O[C@@H]1CN(C)Cc1ccc(C(=O)O)cc1	–	–	–
